This note sets out measurements from ChEMBL document CHEMBL3785031, “Discovery of small-molecule nonpeptide antagonists of nociceptin/orphanin FQ receptor: The studies of design, synthesis, and structure-activity relationships for (4-arylpiperidine substituted-methyl)-[bicyclic (hetero)cycloalkanobenzene] derivatives” (Eur J Med Chem, 2016).

In series [1] the test system is HEK293. As to the kind of experiment: Selectivity ratio of Ki for human mu opioid receptor expressed in CHOK1 cells to Ki for human NOP receptor expressed in HEK293 cells. The class given is cell-based.
Series [2] has as its target Mu-type opioid receptor (Homo sapiens, UniProt P35372). As to the kind of experiment: Displacement of [3H]DAMGO from human mu opioid receptor expressed in CHOK1 cells after 45 mins by scintillation proximity assay. In kind it is cell-based, CHO-K1. (Loss of bound radioactivity is the signal in a displacement assay; it reports binding, not function.)
The target of series [3] is T1, Nociceptin receptor (Homo sapiens, UniProt P41146). As to the kind of experiment: Displacement of [3H]N/OFQ from human NOP receptor expressed in HEK293 cells after 45 mins by scintillation proximity assay. The class given is cell-based. A digest of the protocol:
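HEK-293 membranes bearing recombinant hNOP receptor (8.3 μg) were incubated at 25 °C for 45 min with 0.4 nM [3H]N/OFQ and WGA-SPA beads. Buffer was 50 mM HEPES, pH 7.4, with 10 mM MgCl2 and 1 mM EDTA. Six concentrations, 10⁻¹¹–10⁻⁵ M, were run in duplicate; NSB with 1 μM N/OFQ. IC50 by nonlinear regression; Ki = IC50/(1+[L]/KD), KD 0.135 nM.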

Series [4] addresses T1, Nociceptin receptor. As to the kind of experiment: Antagonist activity at human NOP receptor expressed in HEK293 cells assessed as inhibition of N/OFQ-induced [35S]GTPgammaS binding after 1.5 hrs by scintillation proximity assay. In kind it is functional, cell-based. In short, it runs like this:
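Membranes from HEK-293 cells expressing hNOP receptor were incubated 1.5 h at 25 °C with 10 nM N/OFQ, 400 pM [35S]GTPγS, 5 μM GDP and WGA-SPA beads. Buffer was 20 mM HEPES, 100 mM NaCl, 5 mM MgCl2 and 1 mM EDTA, pH 7.4. Six compound concentrations from 0.1 nM to 10 μM were run in duplicate. Basal binding was measured without ligands; NSB with 10 μM unlabeled GTPγS. Read by scintillation counting; IC50 derived.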
For orientation: GTPγS resists hydrolysis and so accumulates on activated G proteins.

The target of series [5] is hERG (KCNH2) (Homo sapiens, UniProt Q12809). As to the kind of experiment: Displacement of [3H]dofetilide from human ERG channel expressed in HEK293 cells at 1 uM after 60 mins by liquid scintillation counting method. The class given is cell-based. As to conditions: HEK293 cells that express hERG, probe [3H]dofetilide.
The nature of series [6]: Half life in human liver microsomes at 1 uM by HPLC-MS/MS analysis. In kind it is ADME. In short, it runs like this: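 Substrate at 1.0 μM was incubated at 37 °C in pooled human liver microsomes (1.0 mg/mL protein) with 3.3 mM MgCl2, 0.1 M NaKHPO4 (pH 7.4) and an NADPH-regenerating system.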
In general terms: Liver microsomes are a subcellular fraction often used to study metabolism.

Series [7] concerns the target Voltage-gated inwardly rectifying potassium channel KCNH2 (Homo sapiens, UniProt Q12809). As to the kind of experiment: Displacement of [3H]dofetilide from human ERG channel expressed in HEK293 cells after 60 mins by liquid scintillation counting method. The class given is cell-based.

Molecules are shown by their SMILES. pIC50, pKi: −log10 of the molar value. Bounds are passed on as bounds.

T1 sequence (P41146 whole entry): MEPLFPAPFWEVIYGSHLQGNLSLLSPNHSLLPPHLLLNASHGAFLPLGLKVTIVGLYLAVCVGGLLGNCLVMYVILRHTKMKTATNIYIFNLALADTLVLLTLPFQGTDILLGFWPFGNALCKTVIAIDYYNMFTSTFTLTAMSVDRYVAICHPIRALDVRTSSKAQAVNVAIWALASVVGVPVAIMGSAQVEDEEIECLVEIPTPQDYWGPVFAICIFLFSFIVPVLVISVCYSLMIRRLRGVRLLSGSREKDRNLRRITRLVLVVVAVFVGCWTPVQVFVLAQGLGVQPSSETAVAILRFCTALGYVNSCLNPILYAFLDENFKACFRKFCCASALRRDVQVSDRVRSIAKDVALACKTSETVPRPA
Sequence of Voltage-gated inwardly rectifying potassium channel KCNH2 (Q12809 whole entry): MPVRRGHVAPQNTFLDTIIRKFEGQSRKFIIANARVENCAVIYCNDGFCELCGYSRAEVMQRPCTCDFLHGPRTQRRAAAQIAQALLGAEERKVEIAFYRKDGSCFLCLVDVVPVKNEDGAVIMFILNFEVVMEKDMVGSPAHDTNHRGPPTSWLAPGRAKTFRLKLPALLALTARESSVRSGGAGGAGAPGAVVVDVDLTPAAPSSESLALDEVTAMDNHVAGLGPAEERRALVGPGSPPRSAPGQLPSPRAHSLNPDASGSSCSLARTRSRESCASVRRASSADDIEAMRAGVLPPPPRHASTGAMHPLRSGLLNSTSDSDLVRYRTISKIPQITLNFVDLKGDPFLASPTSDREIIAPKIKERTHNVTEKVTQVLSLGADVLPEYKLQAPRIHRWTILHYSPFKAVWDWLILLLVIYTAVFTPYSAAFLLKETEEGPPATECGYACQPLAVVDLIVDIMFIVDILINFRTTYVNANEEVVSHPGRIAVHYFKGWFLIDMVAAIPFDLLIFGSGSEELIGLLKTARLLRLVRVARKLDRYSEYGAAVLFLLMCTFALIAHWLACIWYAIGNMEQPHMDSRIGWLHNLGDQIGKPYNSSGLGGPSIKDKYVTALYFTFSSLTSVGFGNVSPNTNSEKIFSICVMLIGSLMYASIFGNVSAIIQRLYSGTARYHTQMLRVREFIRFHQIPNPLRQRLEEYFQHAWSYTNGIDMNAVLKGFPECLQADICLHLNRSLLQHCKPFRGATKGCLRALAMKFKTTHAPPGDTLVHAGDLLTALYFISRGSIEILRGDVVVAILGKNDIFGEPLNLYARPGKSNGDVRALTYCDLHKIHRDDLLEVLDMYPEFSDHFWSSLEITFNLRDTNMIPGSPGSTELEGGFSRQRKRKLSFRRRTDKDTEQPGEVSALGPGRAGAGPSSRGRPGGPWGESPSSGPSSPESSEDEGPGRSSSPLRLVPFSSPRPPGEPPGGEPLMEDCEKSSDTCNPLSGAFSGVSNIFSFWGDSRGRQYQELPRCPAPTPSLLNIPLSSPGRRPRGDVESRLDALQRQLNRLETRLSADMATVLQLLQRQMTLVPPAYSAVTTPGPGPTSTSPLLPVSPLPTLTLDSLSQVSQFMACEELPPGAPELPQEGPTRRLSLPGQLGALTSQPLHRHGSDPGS
Sequence of Mu-type opioid receptor (P35372 whole entry): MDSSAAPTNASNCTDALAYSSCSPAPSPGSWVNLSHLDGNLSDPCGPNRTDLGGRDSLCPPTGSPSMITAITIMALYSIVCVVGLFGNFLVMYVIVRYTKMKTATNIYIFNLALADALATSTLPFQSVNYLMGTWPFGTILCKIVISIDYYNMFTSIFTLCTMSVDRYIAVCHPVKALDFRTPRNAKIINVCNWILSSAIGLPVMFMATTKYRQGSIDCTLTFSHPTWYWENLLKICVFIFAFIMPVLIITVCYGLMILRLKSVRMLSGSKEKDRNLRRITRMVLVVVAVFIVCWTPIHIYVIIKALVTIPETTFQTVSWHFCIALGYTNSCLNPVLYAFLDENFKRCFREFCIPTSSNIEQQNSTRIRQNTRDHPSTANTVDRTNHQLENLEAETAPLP
Sequence of hERG (KCNH2) (Q12809 whole entry): as the sequence (Q12809 whole entry) above

Consider `CN1Cc2ccccc2CC1CN1CCC2(CCc3ccccc32)CC1` (stereo not drawn), for which, in series [1], the Ratio Ki worked out at 3.08. Besides, the figures for the pKi in series [2] and in series [3] were 7.24 and 7.72, respectively.

In the case of `O=C(C1Cc2ccccc2CN1)N1CCC2(CCc3ccccc32)CC1` (stereo not drawn), the pKi (usually the negative decadic logarithm of the Ki, by convention in mol/L) was below 6.35 in series [2] and below 6.60 in series [3].

Regarding `NC(=O)N1Cc2ccccc2CC1CN1CCC2(CCc3ccccc32)CC1` (stereo not drawn), in series [1], the Ratio Ki is 5.97. In addition, the pKi is 6.97 in series [2] and 7.74 in series [3].

As to `c1ccc2c(c1)CCC(CN1CCC3(CCc4ccccc43)CC1)C2` (stereo not drawn), in series [1], the Ratio Ki was found to be 52.1. In addition, the pKi was 6.54 in series [2] and 8.26 in series [3]. Also, in series [4], the pIC50 – broadly, the IC50 on a negative log10 scale, so that one unit is a factor of ten – is 6.17. For the same compound, the inhibition (commonly the relative decrease from the control value, in per cent) at 1 h, 1 µM in series [5] came out at 71%.

`Oc1cccc2c1CNC(CN1CCC3(CCc4ccccc43)CC1)C2` (stereo not drawn): the Ratio Ki in series [1] came to 120. The half-life – broadly, the time in which the quantity being followed falls by half – at 1 µM in series [6] was found to be 12.2 min. Also, the pKi is 6.54 in series [2] and 8.62 in series [3]. Moreover, the pIC50 in series [4] is 7.27; in series [7], 6.03.

Regarding `Oc1ccc(Cl)c2c1CNC(CN1CCC3(CCc4ccccc43)CC1)C2` (stereo not drawn), the half-life at 1 µM in series [6] worked out at 15.3 min. The pKi was 7.16 in series [2] and 8.66 in series [3]. Also, in series [4], the pIC50 is 7.67.

`Oc1ccc(Br)c2c1CNC(CN1CCC3(CCc4ccccc43)CC1)C2` (stereo not drawn) yielded a half-life at 1 µM in series [6] of 9.6 min. The pKi in series [2] is 6.86; in series [3] it was 8.76. In addition, in series [4], the pIC50 is 7.45.

On to `c1ccc2c(c1)CNC(CN1CCC3(CCc4ccccc43)CC1)C2` (stereo not drawn), for which the Ratio Ki in series [1] was found to be 26.5. This compound also gave a half-life at 1 µM in series [6] of 6.6 min. Further, the negative logarithm of the Ki (pKi) in series [2] is 6.65; in series [3] it was 8.07. In addition, the pIC50 in series [4] is 6.61; in series [7] it was below 5.82.

On to `CC(=O)N1Cc2ccccc2CC1CN1CCC2(CCc3ccccc32)CC1` (stereo not drawn), for which the Ratio Ki in series [1] was found to be 2.5. For the same compound, the results for the pKi in series [2] and in series [3] were 7.13 and 7.53, respectively. Further, the pIC50 in series [7] is 6.30.

Regarding `c1ccc2c(c1)CC(CN1CCC3(CCc4ccccc43)CC1)CO2` (stereo not drawn), the Ratio Ki in series [1] is 8.69. The half-life at 1 µM in series [6] stood at 3.1 min. Besides, the pKi in series [2] was 7.31; in series [3] it was 8.25. In addition, the pIC50 in series [4] was 6.91; in series [7], 5.82.

`Cc1cc(F)ccc1C1CCN(CC2Cc3c(Cl)ccc(O)c3CN2)CC1` (stereo not drawn): the Ratio Ki in series [1] was above 143. Besides, the half-life at 1 µM in series [6] is 21.6 min. Besides, the pKi was below 6.35 in series [2] and 8.52 in series [3]. For the same compound, the negative-log IC50 (pIC50) in series [4] was 7.54; in series [7], 6.01.

For the compound `Cc1cc(F)ccc1C1CCN(CC2Cc3ccccc3CN2)CC1` (stereo not drawn), the Ratio Ki in series [1] turned out to be 96.1. This compound had a half-life at 1 µM in series [6] of 6.9 min. For the same compound, the pKi is 6.47 in series [2] and 8.45 in series [3]. The figures for the pIC50 in series [4] and in series [7] were 7.23 and 6.70, respectively.

In series [6], `Oc1ccc2c(c1)CC(CN1CCC3(CCc4ccccc43)CC1)NC2` (stereo not drawn) gave a half-life at 1 µM of 18 min. Also, the negative-log Ki (pKi) in series [2] is 6.41; in series [3] it was 7.99. The pIC50 in series [4] is 6.64.

For `CN1C(=O)c2ccccc2CC1CN1CCC2(CCc3ccccc32)CC1` (stereo not drawn), in series [1], the Ratio Ki was below 0.924. The values for the pKi in series [2] and in series [3] were 6.64 and below 6.60, respectively. In series [7], this compound gave a pIC50 of 5.16.
